Experimental findings from the RNAGym collection of RNA variant scans (doi:10.1126/science.aae0568) are described below.

Fewer inactive variants are shown than the library holds.

First the molecules themselves.
B1: tRNA (parent)
chain: GUUCCGUUGGCGUAAUGGUAACGCGUCUCCCUCCUAAGGAGAAGACUGCGGGUUCGAGUCCCGUACGGAACG

The variants in the data set derive from B1. Nature of the data set: yeast fitness relative to wild type (ratio to wild type); higher = fitter; tRNA-Arg(CCU), competitive growth, 37 C, YPD. In short, it runs like this:
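Variants of the tRNA-Arg(CCU) gene, chemically synthesised with a 3% per-site mutation rate at 69 sites, were placed at the native genomic locus in Saccharomyces cerevisiae. The pooled strains were competed in YPD at 37°C for 24 hours in six parallel replicates. Gene amplicons from the start population and from each end population were read by 100-nucleotide paired-end sequencing. Darwinian fitness relative to wild type came from changes in genotype frequencies; genotypes needed ≥ 100 starting reads, and estimates < 0.5 were set to 0.5.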
For the variant GUUCCGUUGGCGUAAUGGUAACGCGUUACCCACUUCAGGAGAAGACUGCGGGUUAGAGUCCCGUACGGAACG [C27U U28A U32A C34U A36C C55A], the yeast fitness turned out to be 0.543.
As for GUUCCGUUGGCGUAAUGGUAACGCGUUUCCCUCCCAAGGAGACGACUGCGGGUUCGAGUCCCGUACGGUACG [C27U U35C A43C A69U], the yeast fitness is 0.62.
GUUCCGUUGGCGUAAUGGUAACGCGUUUCCCUCCAAAGGAGAAGACUGCGGGUUCGAGUCCCGUACGGAACG [C27U U35A]: the yeast fitness is 0.771.
The same measure for GUUCCGUUGGCGUAAUGGUAACGCGUUGGCCUCCUAAGGAGAAGACUGCGGGUUCGAGUCCCGUACGGAACG [C27U U28G C29G]: no more than 0.5; for GUUCCGUUGGCGUAAUGGUAACGCGUUUCCCCCCUAAGGAGAAGACUGCGGGUUCGAGUCCGGUACGGAACG [C27U U32C C62G]: no more than 0.5.
GUUCCGUUGGCGUAAUGGUAACGCGUUACCCACUUCAGGAGAAGACUGCGGGUUCGAGUCCCGUACGGAACG [C27U U28A U32A C34U A36C]: the yeast fitness was 0.554.
With GUUCCGUUGGCGUAAUGGUAACGCGUUUCCCUCCUAAGGAGAAGACUGCGGGUGCGAGUCCCGUACGGAACG [C27U U54G], the yeast fitness is 0.581.
With GUUCCGUUGGCGUAAUGGUAACGCGUUUCCCUCCUAAGGAGAAGACUGCGGGUCCGAGUCCCGUACGGAACG [C27U U54C] the figure was 0.93; with GUUCCGUUGGCGUAAUGGUAACGCGUUUCCCUCCGAAGGAGAAGACUGCGGGUUCGCGUCCCGUCCGGAUCG [C27U U35G A57C A65C A70U], no more than 0.5.
Consider GUUCCGUUGGCGUAAUGGUAACGCGUCACCCUCCUAGGGAGAAGACUGCGGGUUCGAGUCCCGUACGGAACG [U28A A37G], for which the yeast fitness turned out to be 0.658.
With GUUCCGUUGGCGUAAUGGUAACGCGUCACCCUCCUACGGAGAAGACUGCGGGUUCGAGUCCCGUACGGAACG [U28A A37C] the figure was 0.657; with GUUCCGUUGGCGUAAUGGUAACGCGUUUCCCCCCUAAGGAGAAGACUGCGGGUUCGAGUCCCGUUCGGACCG [C27U U32C A65U A70C], no more than 0.5.
The same measure for GUUCCGUUGGCGUAAUGGUAACGCGUCACCCUCCUAAGGCGAAGAGUGCGGGUUCGAGUCCCGUACGGAACG [U28A A40C C46G]: no more than 0.5; for GUUCCGUUGGCGUAAUGGUAACGCGUCACCCUCCUAUGGAGAAGACUGCGGGUUCGAGUCCCGUACGGCACG [U28A A37U A69C]: no more than 0.5; for GUUCCGUUGGCGUAAUGGUAACGCGUUUCCCACCUAAGGAGAAGACUGCGGGUUCGAGUCCCGUAUCGAACG [C27U U32A C66U G67C]: 0.598.
Consider GUUCCGUUGGCGUAAUGGUAACGCGUUCCCCUCCUAAGGAGAAGACUGCGGGUUCGAGUCCUGUACGGAACG [C27U U28C C62U], for which the yeast fitness was 0.625.
For GUUCCGUUGGCGUAAUGGUAACGCGUUUCCCUCCCAAGGAGAAGACUGCGGGUUCGAGUCCCGUACGGUACG [C27U U35C A69U], the yeast fitness came out at 0.802.
Consider GUUCCGUUGGCGUAAUGGUAACGCGUUUCCCUCCUAAGGAGAAGACUGCGGGAUCGAGUCCCGUACAGAACG [C27U U53A G67A], for which the yeast fitness is no more than 0.5.
As for GUUCCGUUGGCGUAAUGGUAACGCGUUUCCCCCCUAAGGAGAAGACUGCGGGUUCGAGUCCCGUACGGAACG [C27U U32C], the yeast fitness was 0.844.
On to GUUCCGUUGGCGUAAUGGUAACGCGUUUCCCUCCGAAGGAGUAGACUGCGGGUUCGAGUCCCGUACGGAACG [C27U U35G A42U], for which the yeast fitness was no more than 0.5.
Turning to GUUCCGUUGGCGUAAUGGUAACGCGUCACCCUCCUAGGGGGAAGACUGCGGGUUCGAGUCCCGUACGGAACG [U28A A37G A40G], the yeast fitness is no more than 0.5.
With GUUCCGUUGGCGUAAUGGUAACGCGUUCCCCUCCUAAGGAGAAGCCUGCGGGUUCGAGUCCCGUACGGAACG [C27U U28C A45C], the yeast fitness amounted to 0.773.
With GUUCCGUUGGCGUAAUGGUAACGCGUUUCCCUCCUAAGGAGAAGACUGCGGGUUCGAGUCCCGCACGGAACG [C27U U64C] the figure was 0.969; with GUUCCGUUGGCGUAAUGGUAACGCGUUGCCCUCCUAAGGAGUAGACUGCGGGUUCGAGUCCCGUACGGAACG [C27U U28G A42U], 0.535; with GUUCCGUUGGCGUAAUGGUAACGCGUUUCCCUCCAAAGGAGAAGACUGCGGGUUCGAGCCCCGUACGGAACG [C27U U35A U59C], no more than 0.5.
On to GUUCCGUUGGCGUAAUGGUAACGCGUUACCCACUUCAGGAGAAGACUGCGGGUUAGAGUCCCGUCCGGACCG [C27U U28A U32A C34U A36C C55A A65C A70C], for which the yeast fitness is no more than 0.5.
Consider GUUCCGUUGGCGUAAUGGUAACGCGUUUCCCUCCUAAGGAGAAGACUGCGGGUUCGAGGCCCGUACGGAACG [C27U U59G], for which the yeast fitness was found to be 0.823.
The same measure for GUUCCGUUGGCGUAAUGGUAACGCGUUUCCCACCUAAGGAGAAGACUGCGGAUUCGAGUCCCGUAUCGAACG [C27U U32A G52A C66U G67C]: no more than 0.5; for GUUCCGUUGGCGUAAUGGUAACGCGUUGCCCUCCUAAGGCGAAGAAUGUGGGUUCGAGUCCCGUACGGAUCG [C27U U28G A40C C46A C49U A70U]: 0.695.
With GUUCCGUUGGCGUAAUGGUAACGCGUCACCCUCCUAAGGGGAAGACUGCGGGUUCGAGUCCCGUUUGGAACG [U28A A40G A65U C66U] the figure was no more than 0.5; with GUUCCGUUGGCGUAAUGGUAACGCGUUGCCCUCCUAAGGCGAAGACUGCGGGUUGGAGUCCCGUACGGACCG [C27U U28G A40C C55G A70C], no more than 0.5; with GUUCCGUUGGCGUAAUGGUAACGCGUUGCCCUCCUAAGGCGAAGACUGCGGGUUCGAGUCCCGUACGGCACG [C27U U28G A40C A69C], 0.607.
For GUUCCGUUGGCGUAAUGGUAACGCGUUUCCCUCCUAAGGAGAAGACGGCAGGUUCGAGUCCCGUACGGAACG [C27U U47G G50A], the yeast fitness was no more than 0.5.
In the case of GUUCCGUUGGCGUAAUGGUAACGCGUCACCCUCCUACGGAGAAGACUGCGGGUUCGAGUCGCGUACGGAACG [U28A A37C C61G], the yeast fitness is no more than 0.5.
With GUUCCGUUGGCGUAAUGGUAACGCGUCACCCUCCUCAGGAGAAGACUGCGGGUUCGAGUCCCGUACGGAACG [U28A A36C] the figure was 0.511; with GUUCCGUUGGCGUAAUGGUAACGCGUUUCCCUCCUAAGGAGAAGACUGCGGGUGUGAGUCCCGUACGGAACG [C27U U54G C55U], no more than 0.5; with GUUCCGUUGGCGUAAUGGUAACGCGUCACCCUCCUACGGAGAAGACUGCGGGUUCGAGUCGCGUACGUAACG [U28A A37C C61G G68U], no more than 0.5.
Take GUUCCGUUGGCGUAAUGGUAACGCGUUUCCCUCCUAAGGAGAAGACUGCGGGCUCGAGUCCCGUACGGAACG [C27U U53C]: the yeast fitness came out at 0.617.
